# In ChEMBL document CHEMBL4229392, “An Efficient Buchwald-Hartwig/Reductive Cyclization for the Scaffold Diversification of Halogenated Phenazines: Potent Antibacterial Targeting, Biofilm Eradication, and Prodrug Exploration” (J Med Chem, 2018):
# Assays:
# [1] = tested on: Staphylococcus epidermidis; test: Bactericidal activity against methicillin-resistant Staphylococcus epidermidis ATCC 35984 planktonic cells after 24 hrs by calgary biofilm device method; type: organism-based
# Procedure, shortened: (§1)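 Biofilms grown 24 h at 37 °C on Calgary device pegs from mid-log culture diluted 1,000-fold in TSB + 0.5% glucose; washed pegs challenged 24 h at 37 °C with 2-fold serial dilutions. Challenge medium subcultured into fresh TSBG overnight; MBC = concentration without visible turbidity; at least three independent experiments.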
# [2] = tested on: Staphylococcus aureus; test: Induction of biofilm eradication of methicillin-resistant Staphylococcus aureus 2 after 24 hrs by calgary biofilm device method; type: functional
# Procedure, shortened: (§2)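 Calgary device: biofilms established 24 h at 37 °C from mid-log culture diluted 1,000-fold in TSBG (0.5% glucose), washed, exposed 24 h to 2-fold serial dilutions, then peg lid moved to fresh TSBG for 24 h recovery. MBEC = lowest concentration giving no turbidity; at least three independent experiments.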
# [3] = tested on: Staphylococcus aureus; test: Bactericidal activity against methicillin-resistant Staphylococcus aureus 2 planktonic cells after 24 hrs by calgary biofilm device method; type: organism-based; procedure, shortened: as §1
# [4] = tested on: Staphylococcus epidermidis; test: Induction of biofilm eradication of methicillin-resistant Staphylococcus epidermidis ATCC 35984 after 24 hrs by calgary biofilm device method; type: functional; procedure, shortened: as §2
# [5] = tested on: Staphylococcus aureus; test: Antibacterial activity against methicillin-resistant Staphylococcus aureus BAA-1707 after 16 to 18 hrs by broth microdilution method; type: functional
# Procedure, shortened: (§3)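 CLSI broth microdilution in Lysogeny Broth, eleven two-fold dilutions spanning 0.10–100 µM; ~10^5 cells per well from log-phase culture; DMSO vehicle (top 1% v/v). MIC = lowest concentration preventing growth after 16–18 h at 37 °C, supported by OD600; three independent experiments.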
# [6] = tested on: HeLa; test: Cytotoxicity against human HeLa cells after 24 hrs by LDH release assy; type: cell-based
# Procedure, shortened: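 HeLa cells in DMEM with 10% FBS at 37 °C, 5% CO2, dosed at 70-80% confluence with compound diluted in medium at 25, 50 and 100 µM for 24 h. Supernatant mixed with LDH reaction mixture, 30 min at room temperature, stopped, A490 read. Triton X-100 (2% v/v) as maximal-release control, medium only as no-death control, DMSO as vehicle. Three independent experiments.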
# [7] = tested on: Mycobacterium tuberculosis; test: Antibacterial activity against Mycobacterium tuberculosis H37Ra ATCC 25177 after 7 days; type: functional; details: H37Ra ATCC 25177, 168 h
# Procedure, shortened: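 M. tuberculosis H37Ra grown two weeks in Middlebrook 7H9, diluted to OD600 0.01; two-fold serial dilutions 0.024–50 µM (streptomycin positive control, 0.16–340 µM); final DMSO 0.5%. Incubated 7 days at 37 °C; MIC = lowest concentration with no growth, OD600 recorded; three independent experiments.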
# [8] = tested on: Enterococcus faecium; test: Antibacterial activity against vancomycin-resistant Enterococcus faecium ATCC 700221 after 16 to 18 hrs by broth microdilution method; type: functional; procedure, shortened: as §3
# [9] = tested on: Staphylococcus epidermidis; test: Antibacterial activity against methicillin-resistant Staphylococcus epidermidis ATCC 35984 after 16 to 18 hrs by broth microdilution method; type: functional
# [10] = tested on: Staphylococcus aureus; test: Antibacterial activity against methicillin-resistant Staphylococcus aureus 2 after 16 to 18 hrs by broth microdilution method; type: functional; procedure, shortened: as §3
# [11] = tested on: Staphylococcus aureus; test: Induction of biofilm eradication of methicillin-resistant Staphylococcus aureus BAA-1707 after 24 hrs by calgary biofilm device method; type: functional; procedure, shortened: as §2
# [12] = Hemolytic activity in human RBC at 200 uM after 1 hr relative to control; type: ADME, cell-based, Erythrocyte; details: red blood cells (erythrocytes), read-out: Activity
# Procedure, shortened: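 Human RBCs drawn fresh into EDTA were washed three times in Tris-buffered saline (0.01 M Tris, 0.155 M NaCl, pH 7.2). 2% hRBC suspension was added to compound from DMSO stock, final 200 µM, for 1 h at 37 °C, then centrifuged and supernatant OD405 read. Scaled between DMSO (0%) and Triton X (100%). Three independent experiments.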
# [13] = tested on: Staphylococcus aureus; test: Bactericidal activity against methicillin-resistant Staphylococcus aureus BAA-1707 planktonic cells after 24 hrs by calgary biofilm device method; type: organism-based; procedure, shortened: as §1
# [14] = tested on: Enterococcus faecium; test: Bactericidal activity against vancomycin-resistant Enterococcus faecium ATCC 700221 planktonic cells after 24 hrs by calgary biofilm device method; type: organism-based; procedure, shortened: as §1
# [15] = tested on: Enterococcus faecium; test: Induction of biofilm eradication of vancomycin-resistant Enterococcus faecium ATCC 700221 after 24 hrs by calgary biofilm device method; type: functional; procedure, shortened: as §2
# [16] = Half life in human serum by LC-MS analysis; type: ADME, cell-free
# Procedure, shortened: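 Human serum pre-warmed to 37 °C, spiked with prodrug from 10 mM DMSO stock plus internal standard, vortexed, then held 1 to 60 min. At each time point, acetonitrile with 0.5% formic acid was added to precipitate proteins. Released active HP was quantified as its ratio to internal standard against standard curves.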
SMILES,MBC [1] [µM],MBEC [4] [µM],MIC [5] [µM],IC50 [6] [µM],MIC [8] [µM],MIC [9] [µM],MBEC [11] [µM],"hemolysis at 1 h, 200 µM [12] [%]",MBC [13] [µM],also measured
N#CC(C#N)=NNc1cccc(Cl)c1 [CARBONYL CYANIDE M-CHLOROPHENYLHYDRAZONE],31.3,93.8,,,,,,,,MBEC [2]: 1000 µM; MBC [3]: 31.3 µM
NC(=O)c1cnccn1 [PYRAZINAMIDE],,,,,,,,,,MBEC [2]: >2000 µM; MBC [3]: > 2000 µM
Cc1cc(C)c2nc3c(Br)ccc(O)c3nc2c1,,,4.69,> 100,9.38,,,,,MIC [7]: 50 µM
CN[C@@H]1[C@H](O[C@H]2[C@H](O[C@H]3[C@H](O)[C@@H](O)[C@H](N=C(N)N)[C@@H](O)[C@@H]3N=C(N)N)O[C@@H](C)[C@]2(O)C=O)O[C@@H](CO)[C@H](O)[C@H]1O [STREPTOMYCIN],,,,,,,,,,MIC [7]: 1.32 µM
Oc1ccc(Br)c2nc3cc(Cl)ccc3nc12,,,,> 100,25,18.8,,,,MIC [7]: 6.25 µM
CO[C@H]1/C=C/O[C@@]2(C)Oc3c(C)c(O)c4c(O)c(c(/C=N/N5CCN(C)CC5)c(O)c4c3C2=O)NC(=O)/C(C)=C\C=C\[C@H](C)[C@H](O)[C@@H](C)[C@@H](O)[C@@H](C)[C@H](OC(C)=O)[C@@H]1C [RIFAMPIN],3,15.6,,,,0.1,,,,MBEC [2]: 46.9 µM; MBC [3]: 2 µM; MIC [10]: 0.1 µM
CCCCCCCCCC(=O)N[C@@H](Cc1c[nH]c2ccccc12)C(=O)N[C@@H](CC(N)=O)C(=O)N[C@@H](CC(=O)O)C(=O)N[C@@H]1C(=O)NCC(=O)N[C@@H](CCCN)C(=O)N[C@@H](CC(=O)O)C(=O)N[C@H](C)C(=O)N[C@@H](CC(=O)O)C(=O)NCC(=O)N[C@H](CO)C(=O)N[C@@H]([C@H](C)CC(=O)O)C(=O)N[C@@H](CC(=O)c2ccccc2N)C(=O)O[C@@H]1C [DAPTOMYCIN],,,3.13,,,,>2000,,,MBEC [2]: >2000 µM
CC(=O)NC[C@H]1CN(c2ccc(N3CCOCC3)c(F)c2)C(=O)O1 [LINEZOLID],,,12.5,,,,>2000,≤ 1,31.3,MBEC [2]: >2000 µM; MIC [10]: 3.13 µM
Cc1cc2nc3c(O)c(Br)cc(Br)c3nc2c(C)c1C,25,25,0.59,> 100,,0.1,75,1.3,150,
CC(=O)N[C@@H](CS)C(=O)O [ACETYLCYSTEINE],> 2000,>2000,,,,,,,,MBC [14]: > 2000 µM; MBEC [2]: >2000 µM; MBC [3]: > 2000 µM; MBEC [15]: >2000 µM
CCCCCCCCCC(=O)N[C@@H](Cc1c[nH]c2ccccc12)C(=O)N[C@H](CC(N)=O)C(=O)N[C@@H](CC(=O)O)C(=O)N[C@@H]1C(=O)NCC(=O)N[C@@H](CCCN)C(=O)N[C@@H](CC(=O)O)C(=O)N[C@H](C)C(=O)N[C@@H](CC(=O)O)C(=O)NCC(=O)N[C@H](CO)C(=O)N[C@@H]([C@H](C)CC(=O)O)C(=O)N[C@@H](CC(=O)c2ccccc2N)C(=O)O[C@@H]1C [DAPTOMYCIN],,,,,,,,,125,MBC [3]: 62.5 µM
O=C(OCCOCCOCCOCCO)OCOc1c(Br)cc(Br)c2nc3ccccc3nc12,,,> 100,> 100,> 100,> 100,,2.7,,half-life [16]: 7.3 min
OC[C@H]1O[C@@H](Oc2c(Br)cc(Br)c3nc4ccccc4nc23)[C@H](O)[C@@H](O)[C@@H]1O,,,> 100,,> 100,> 100,,≤ 1,,half-life [16]: > 260 min
c1ccc(CN(CCN(Cc2ccccn2)Cc2ccccn2)Cc2ccccn2)nc1,,,50,,,,>2000,≤ 1,250,MBC [14]: 188 µM; MBEC [15]: >2000 µM
COCCOCCOCC(=O)Oc1c(Br)cc(Br)c2nc3ccccc3nc12,9.38,37.5,,> 100,3.13,,75,1.2,18.8,half-life [16]: < 1 min; MBC [14]: 6.25 µM
O=C(O)CN(CCN(CC(=O)O)CC(=O)O)CC(=O)O [EDETIC ACID],1000,>2000,25,,,,>2000,,> 2000,MBEC [2]: >2000 µM; MBC [3]: 2000 µM
COCCOCCOCCOCCOC(=O)Oc1c(Br)cc(Br)c2nc3cc(Oc4ccccc4)ccc3nc12,9.38,,0.1,,0.3,0.075,4.69,≤ 1,18.8,half-life [16]: < 1 min; MBEC [15]: 1.17 µM
CCOC(=O)c1ccc2nc3c(O)c(Br)cc(Br)c3nc2c1,,,,,2.35,,,,,
CS(=O)(=O)N1CCN(C(=O)Oc2c(Br)cc(Br)c3nc4ccccc4nc23)C1=O,18.8,37.5,,> 100,3.13,1.56,75,≤ 1,37.5,half-life [16]: < 1 min; MBC [14]: 9.38 µM; MBEC [15]: 9.38 µM
Cc1ccc2nc3c(O)c(Br)cc(Br)c3nc2c1,,,,> 100,2.35,0.3,,≤ 1,,MIC [7]: 6.25 µM; MBC [14]: 12.5 µM; MBEC [15]: 3.13 µM
CCOc1ccc2nc3c(O)c(Br)cc(Br)c3nc2c1,,,> 100,,> 100,18.8,,,,
CCCc1ccc2nc3c(O)c(Br)cc(Br)c3nc2c1,25,,0.1,> 50,3.13,0.15,75,2.1,,MBC [14]: 25 µM
CCN(CC)c1ccc2nc3c(O)c(Br)cc(Br)c3nc2c1Br,9.38,6.25,0.15,> 100,0.3,0.1,4.69,≤ 1,9.38,MIC [10]: 0.3 µM
CCCc1cn(Cc2ccc3nc4c(OC(C)=O)c(Br)cc(Br)c4nc3c2)nn1,,,100,,> 100,,,,,
COCCOCCOCCOC(=O)OCOc1c(Br)cc(Br)c2nc3ccccc3nc12,,,> 100,,> 100,> 100,,1.4,,half-life [16]: 15.8 min
O=C(OCCSSCCOC(=O)c1ccccc1)OCOc1c(Br)cc(Br)c2nc3ccccc3nc12,,,> 100,> 100,> 100,> 100,,1.3,,
CCc1ccc2nc3c(O)ccc(Br)c3nc2c1,,,,> 100,12.5,9.38,,,,MIC [7]: 25 µM
COCCOCCOCCOCCOC(=O)Oc1c(Br)cc(Br)c2nc3cc(Cl)ccc3nc12,9.38,18.8,,> 100,0.1,0.038,,1.1,6.25,half-life [16]: < 1 min
C[C@H]1c2cccc(O)c2C(=O)C2=C(O)[C@]3(O)C(=O)C(C(N)=O)=C(O)[C@@H](N(C)C)[C@@H]3[C@@H](O)[C@@H]21.O [DOXYCYCLINE],,,,,,,,,,MBEC [2]: 46.9 µM; MBC [3]: 2 µM
